In ChEMBL document CHEMBL1132437, “Synthesis and antimicrobial activity of 4H-4-oxoquinolizine derivatives: consequences of structural modification at the C-8 position” (1999):
Values after ≈ are worked out from the molar mass of the structure shown.

How the values were obtained:
Mus musculus [1] = assay: In vivo efficacy against Pseudomonas aeruginosa 5007 in mouse protection test […]; assay type: functional
In short: (§1)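 Mouse protection model: mice infected intravenously with 100-fold LD50 of the organism. Compound given by subcutaneous injection or oral gavage at 1 and 5 h after infection, over a dose range. Deaths tracked for 7 days post-inoculation. ED50 is the dose giving 50% survival of treated mice over the trial.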

Burkholderia cepacia [2] = assay: In vitro antibacterial activity against gram negative Pseudomonas cepacia 2961; assay type: functional; conditions: Burkholderia cepacia; read-out: MIC
In short: (§2)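 Agar dilution MIC determination following the National Committee for Clinical Laboratory Standards recommendations.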

Mus musculus [3] = assay: In vivo efficacy against Streptococcus pneumoniae ATCC 6303 after subcutaneous administration; assay type: functional; conditions: sc; in short: as §1
Mus musculus [4] = assay: IIn vivo efficacy against Escherichia coli JUHL in mouse protection test after administration by oral gavage.; assay type: functional; in short: as §1
Staphylococcus aureus [5] = assay: In vivo efficacy against Staphylococcus aureus NCTC 10649M in mouse; assay type: functional; conditions: Staphylococcus aureus; read-out: ED50; in short: as §1
Staphylococcus aureus [6] = assay: In vitro antibacterial activity against gram-positive Staphylococcus aureus 1775; assay type: functional; in short: as §2
Staphylococcus aureus [7] = assay: In vitro antibacterial activity against gram-positive Staphylococcus aureus NCTC 10649M; assay type: functional; conditions: Staphylococcus aureus, NCTC 10649; read-out: MIC; in short: as §2
Staphylococcus aureus [8] = assay: In vivo efficacy against Staphylococcus aureus NCTC 10649M in mouse protection test after p.o. administration.; assay type: functional; conditions: Staphylococcus aureus, po; read-out: ED50; in short: as §1
Escherichia coli [9] = assay: In vivo efficacy against Escherichia coli JUHL in mouse protection test after subcutaneous administration; assay type: functional; conditions: Escherichia coli, sc; read-out: ED50; in short: as §1
Mus musculus [10] = assay: In vivo efficacy against Streptococcus pneumoniae ATCC 6303 after administration by oral gavage; assay type: functional; in short: as §1
Escherichia coli [11] = assay: In vitro antibacterial activity against gram negative Escherichia coli KNK 437; assay type: functional; conditions: Escherichia coli; read-out: MIC; in short: as §2
Pseudomonas aeruginosa [12] = assay: (§3) In vivo efficacy against Pseudomonas aeruginosa 5007 in mouse protection test after subcutaneous administration; assay type: functional; conditions: Pseudomonas aeruginosa, sc; read-out: ED50; in short: as §1
Enterococcus faecium = assay: In vitro antibacterial activity against gram-positive Enterococcus faecium ATCC 8043; assay type: functional; conditions: Enterococcus faecium, ATCC 8043; read-out: MIC; in short: as §2
Pseudomonas aeruginosa [13] = assay: In vitro antibacterial activity against gram negative P. aeruginosa DPHP 5263; assay type: functional; conditions: Pseudomonas aeruginosa, DPHP 5263; read-out: MIC; in short: as §2
Burkholderia cepacia [14] = assay: In vitro antibacterial activity against gram negative P. cepacia 2961
Burkholderia cepacia [15] = assay: In vitro antibacterial activity against Pseudomonas cepacia 2961 a ciprofloxacin resistant strain; assay type: functional
In short: (§4)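 MIC by agar dilution following National Committee for Clinical Laboratory Standards recommendations. P. cepacia 2961 is a ciprofloxacin-resistant strain; S. pyogenes 930 is erythromycin-resistant.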

Mus musculus [16] = assay: n vivo efficacy against Streptococcus pneumoniae ATCC 6303 in mouse protection test after administration by oral gavage; assay type: functional; in short: as §1
Pseudomonas aeruginosa [17] = assay: In vitro antibacterial activity against Gram-negative Pseudomonas aeruginosa 5007; assay type: functional; conditions: Pseudomonas aeruginosa; read-out: MIC; in short: as §2
Escherichia coli [18] = assay: In vivo efficacy against Escherichia coli JUHL in mouse protection test after p.o. administration.; assay type: functional; conditions: Escherichia coli, po; read-out: ED50; in short: as §1
Pseudomonas aeruginosa [19] = assay: In vivo efficacy against Pseudomonas aeruginosa 5007 in mouse protection test after administration by oral gavage; assay type: functional; in short: as §1
Streptococcus pyogenes [20] = assay: In vitro antibacterial activity against gram positive Streptococcus pyogenes 930; assay type: functional; conditions: Streptococcus pyogenes; read-out: MIC; in short: as §2
Mus musculus [21] = assay: In vivo efficacy against Escherichia coli JUHL in mouse protection test after administration by oral gavage; assay type: functional; in short: as §1
Mus musculus [22] = assay: In vivo efficacy against Streptococcus pneumoniae ATCC 6303 in mouse protection test after administration by oral gavage; assay type: functional; in short: as §1
Mus musculus [23] = assay: In vivo antibacterial activity (dose protecting 50% mice)against Gram-positive S aureus NCTC 10649M after subcutaneous administration.; assay type: functional; conditions: sc; in short: as §1
Streptococcus pneumoniae = assay: In vivo efficacy against Streptococcus pneumoniae ATCC 6303 in mouse protection test after s.c. administration.; assay type: functional; conditions: Streptococcus pneumoniae, sc; read-out: ED50; in short: as §1
Mus musculus [24] = assay: as §3; assay type: functional; conditions: sc; in short: as §1
Streptococcus pyogenes [25] = assay: In vitro antibacterial activity against Streptococcus pyogenes 930 an erythromycin-resistant; assay type: functional; in short: as §4
[26] = Staphylococcus aureus, read-out: MIC

Structure (SMILES)	MIC (Burkholderia cepacia [2])	MIC (Staphylococcus aureus [6]; [26])	MIC (Staphylococcus aureus [7])	MIC (Escherichia coli [11])	MIC (Enterococcus faecium)	MIC (Pseudomonas aeruginosa [17])	MIC (Streptococcus pyogenes [20])	ED50 (Staphylococcus aureus [5])	ED50 (Staphylococcus aureus [8])	ED50 (Escherichia coli [9])	ED50 (Pseudomonas aeruginosa [12])	MIC (Pseudomonas aeruginosa [13])	also measured
Cc1c(N2CC[C@H](N)C2)c(F)cn2c(=O)c(C(=O)O)cc(C3CC3)c12 (stereo in doubt; 3i) [ABT-719]	0.39 µg/mL (≈ 1.13 µM)	0.78 µg/mL (≈ 2.26 µM)	0.02 µg/mL (≈ 0.0579 µM)	0.02 µg/mL (≈ 0.0579 µM)	0.02 µg/mL (≈ 0.0579 µM)			0.8 mg/kg	3 mg/kg	0.3 mg/kg	0.5 mg/kg		ED50 (Mus musculus [1]): 2.9 mg/kg; ED50 (Mus musculus [3]): 2.6 mg/kg; ED50 (Mus musculus [4]): 8.3 mg/kg; ED50 (Mus musculus [10]): 10 mg/kg
Cc1c(N2CCC3(CCCC3N)C2)c(F)cn2c(=O)c(C(=O)O)cc(C3CC3)c12 (configuration not stated)		0.78 µg/mL (≈ 1.95 µM)	0.05 µg/mL (≈ 0.125 µM)	0.2 µg/mL (≈ 0.501 µM)	0.1 µg/mL (≈ 0.25 µM)							6.2 µg/mL (≈ 15.5 µM)	MIC (Burkholderia cepacia [14]): 0.78 µg/mL (≈ 1.95 µM); MIC (Burkholderia cepacia [15]): 3.1 µg/mL (≈ 7.76 µM)
Cc1c(N2C[C@@H](C)[C@H](N)C2)c(F)cn2c(=O)c(C(=O)O)cc(C3CC3)c12	0.78 µg/mL (≈ 2.17 µM)	0.78 µg/mL (≈ 2.17 µM)	0.02 µg/mL (≈ 0.0556 µM)	0.05 µg/mL (≈ 0.139 µM)	0.05 µg/mL (≈ 0.139 µM)	0.2 µg/mL (≈ 0.556 µM)						1.56 µg/mL (≈ 4.34 µM)	MIC (Streptococcus pyogenes [25]): 0.05 µg/mL (≈ 0.139 µM)

Now from value to compound, other results behind:

MIC (Burkholderia cepacia [2])	MIC (Staphylococcus aureus [6]; [26])	MIC (Staphylococcus aureus [7])	MIC (Escherichia coli [11])	MIC (Enterococcus faecium)	MIC (Pseudomonas aeruginosa [17])	MIC (Streptococcus pyogenes [20])	Structure (SMILES)	ED50 (Staphylococcus aureus [5])	ED50 (Staphylococcus aureus [8])	ED50 (Escherichia coli [9])	ED50 (Pseudomonas aeruginosa [12])	MIC (Pseudomonas aeruginosa [13])	also measured
3.1 µg/mL (≈ 7.92 µM)	0.39 µg/mL (≈ 0.996 µM)	0.01 µg/mL (≈ 0.0255 µM)	0.2 µg/mL (≈ 0.511 µM)	0.1 µg/mL (≈ 0.255 µM)	0.78 µg/mL (≈ 1.99 µM)	0.1 µg/mL (≈ 0.255 µM)	Cc1c(N2CC[C@H](NCCF)C2)c(F)cn2c(=O)c(C(=O)O)cc(C3CC3)c12	1.1 mg/kg	7.5 mg/kg	4.9 mg/kg	> 32 mg/kg	12.5 µg/mL (≈ 31.9 µM)	ED50 (Mus musculus [16]): 9.9 mg/kg; ED50 (Escherichia coli [18]): 17.2 mg/kg; ED50 (Pseudomonas aeruginosa [19]; Pseudomonas aeruginosa, po, read-out: ED50): > 50 mg/kg
1.56 µg/mL (≈ 4.2 µM)		0.02 µg/mL (≈ 0.0538 µM)	0.2 µg/mL (≈ 0.538 µM)	0.05 µg/mL (≈ 0.135 µM)			Cc1c(N2C[C@@H]3CCN[C@@H]3C2)c(F)cn2c(=O)c(C(=O)O)cc(C3CC3)c12 (stereo in doubt; 3gg)	5 mg/kg		0.4 mg/kg	6.4 mg/kg		ED50 (Mus musculus [21]): 2.5 mg/kg; ED50 (Mus musculus [22]): 7.6 mg/kg; MIC (Staphylococcus aureus [6]): 0.39 µg/mL (≈ 1.05 µM); ED50 (Mus musculus [23]): 0.7 mg/kg; ED50 (Pseudomonas aeruginosa [19]): 39.1 mg/kg
0.78 µg/mL (≈ 1.95 µM)	0.39 µg/mL (≈ 0.976 µM)	0.01 µg/mL (≈ 0.025 µM)	0.05 µg/mL (≈ 0.125 µM)	0.1 µg/mL (≈ 0.25 µM)	0.2 µg/mL (≈ 0.501 µM)	0.02 µg/mL (≈ 0.0501 µM)	Cc1c(N2CCC[C@H](NC3CC3)C2)c(F)cn2c(=O)c(C(=O)O)cc(C3CC3)c12	0.8 mg/kg		> 5 mg/kg		3.1 µg/mL (≈ 7.76 µM)	ED50 (Streptococcus pneumoniae): 4.3 mg/kg; ED50 (Mus musculus [24]): > 32 mg/kg
